Source: ChEMBL document CHEMBL4257569, “Novel KV7 ion channel openers for the treatment of epilepsy and implications for detrusor tissue contraction” (Bioorg Med Chem Lett, 2018)
Converted amounts (≈) assume the structure as drawn. The source made the active and inactive calls.

How the values were obtained:
P-gp = assay: Substrate activity at P-gp (unknown origin) assessed as efflux ratio; assay type: ADME; settings: human, not told
[1] = Kinetic aqueous solubility of the compound by CAD or CLND method; assay type: physicochemical; settings: buffer; read-out: Kinetic_solubility
[2] = Clearance in human liver microsomes; assay type: ADME, microsome
[3] = target: T1, Voltage-gated potassium channel, KQT; KCNQ2(Kv7.2)/KCNQ3(Kv7.3) (Homo sapiens) (UniProt O43526+O43525); assay: Activation of human wild type Kv7.2/7.3 expressed in CHO cells assessed as 86Rb efflux at 0.001 to 100 uM after 10 mins by microbeta liquid scintillation counting analysis; assay type: cell-based
[4] = target: Voltage-gated potassium channel, KQT; KCNQ2(Kv7.2)/KCNQ3(Kv7.3) (Homo sapiens, UniProt O43525+O43526); assay: Activation of human Kv7.2/7.3 by patch clamp method
Outline: (§1)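 Kv7.2/7.3 EC50s were measured on the IonWorks Quattro (IWQ) automated patch-clamp platform. Efficacy is expressed as % of the maximal response to the reference opener ML213.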

[5] = Activation of human Kv7.2 W236L mutant/Kv7.3 W265L mutant expressed in CHO cells assessed as 86Rb efflux at 0.001 to 100 uM after 10 mins by microbeta liquid scintillation counting analysis; assay type: cell-based
[6] = target: T1, Voltage-gated potassium channel, KQT; KCNQ2(Kv7.2)/KCNQ3(Kv7.3) (Homo sapiens); assay: Activation of human Kv7.2/7.3 by patch clamp method relative to ML213; outline: as §1
[7] = target: T2, Potassium voltage-gated channel subfamily KQT member 4 (Homo sapiens, UniProt P56696); assay: Activation of human Kv7.4 by patch clamp method
T2 sequence (P56696 whole entry): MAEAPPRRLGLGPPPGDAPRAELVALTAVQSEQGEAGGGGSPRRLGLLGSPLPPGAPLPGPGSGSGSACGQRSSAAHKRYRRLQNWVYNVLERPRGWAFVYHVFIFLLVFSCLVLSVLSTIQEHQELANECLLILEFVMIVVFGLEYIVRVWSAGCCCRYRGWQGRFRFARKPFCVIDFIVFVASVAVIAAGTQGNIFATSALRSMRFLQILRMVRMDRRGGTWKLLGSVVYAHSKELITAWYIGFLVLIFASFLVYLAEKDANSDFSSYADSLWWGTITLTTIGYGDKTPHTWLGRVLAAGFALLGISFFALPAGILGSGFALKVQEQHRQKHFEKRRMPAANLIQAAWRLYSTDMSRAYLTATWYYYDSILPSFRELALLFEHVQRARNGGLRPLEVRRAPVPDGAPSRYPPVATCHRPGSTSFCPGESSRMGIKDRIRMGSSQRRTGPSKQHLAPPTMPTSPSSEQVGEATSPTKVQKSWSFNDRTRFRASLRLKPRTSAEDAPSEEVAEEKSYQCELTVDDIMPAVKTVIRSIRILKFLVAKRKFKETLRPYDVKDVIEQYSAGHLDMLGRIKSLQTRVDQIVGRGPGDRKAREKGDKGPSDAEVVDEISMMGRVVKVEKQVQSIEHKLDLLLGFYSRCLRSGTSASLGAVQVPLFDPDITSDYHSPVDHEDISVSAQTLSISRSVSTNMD

[8] = target: Voltage-gated potassium channel KCNQ3/KCNQ5 (Homo sapiens, UniProt O43525+Q9NR82); assay: Activation of human Kv7.3/7.5 by patch clamp method
[9] = target: T1, Voltage-gated potassium channel, KQT; KCNQ2(Kv7.2)/KCNQ3(Kv7.3) (Homo sapiens); assay: Activation of human Kv7.2/7.3 assessed as difference in G-V midpoint between pre-compound and post-compound conditions at 3 uM at -90 mV holding potential by QPatch method; assay type: protein-complex assay
Mus musculus [10] = assay: Anti-seizure activity in CD-1 mouse model of pentylenetetrazol-induced tonic seizures assessed as effect on time to onset of seizure at 10 to 60 mg/kg, po; assay type: functional, organism-based
[11] = Inhibition of carbachol-induced contraction in human bladder at 10 uM; assay type: tissue-based, Urinary bladder
Mus musculus [12] = assay: Anti-seizure activity in CD-1 mouse model of pentylenetetrazol-induced clonic seizures assessed as effect on time to onset of seizure at 10 to 60 mg/kg, po; assay type: functional, organism-based
[13] = Activation of Kv7 from rat cortical neurons assessed as reduction in spontaneous neuronal firing activity after 15 mins by multi-electrode array method; settings: 0.25 h
[14] = target: T1, Voltage-gated potassium channel, KQT; KCNQ2(Kv7.2)/KCNQ3(Kv7.3) (Homo sapiens); assay: Activation of human Kv7.2/7.3 assessed as difference in G-V midpoint between pre-compound and post-compound conditions at 2 uM at -90 mV holding potential by QPatch method; assay type: protein-complex assay
[15] = target: T1, Voltage-gated potassium channel, KQT; KCNQ2(Kv7.2)/KCNQ3(Kv7.3) (Homo sapiens); assay: Activation of human Kv7.2/7.3 assessed as difference in G-V midpoint between pre-compound and post-compound conditions at 0.016 uM at -90 mV holding potential by QPatch method; assay type: protein-complex assay
[16] = target: T1, Voltage-gated potassium channel, KQT; KCNQ2(Kv7.2)/KCNQ3(Kv7.3) (Homo sapiens); assay: Activation of human Kv7.2/7.3 assessed as difference in G-V midpoint between pre-compound and post-compound conditions at 0.08 uM at -90 mV holding potential by QPatch method; assay type: protein-complex assay
[17] = target: T1, Voltage-gated potassium channel, KQT; KCNQ2(Kv7.2)/KCNQ3(Kv7.3) (Homo sapiens); assay: Activation of human Kv7.2/7.3 assessed as difference in G-V midpoint between pre-compound and post-compound conditions at 0.4 uM at -90 mV holding potential by QPatch method; assay type: protein-complex assay
[18] = Clearance in iv dosed mouse; assay type: ADME, organism-based; settings: in vivo
[19] = Ratio of drug level in brain to blood of iv dosed mouse; assay type: ADME, organism-based; settings: brain and blood
Mus musculus [20] = assay: Dose normalized AUC (0 to t) in iv dosed mouse; assay type: ADME, organism-based; settings: in vivo
Mus musculus [21] = assay: Toxicity in CD-1 mouse at 10 to 60 mg/kg, po by rotarod test; assay type: organism-based; settings: in vivo
[22] = target: T1, Voltage-gated potassium channel, KQT; KCNQ2(Kv7.2)/KCNQ3(Kv7.3) (Homo sapiens); assay: Activation of human Kv7.2/7.3 assessed as difference in G-V midpoint between pre-compound and post-compound conditions at 10 uM at -90 mV holding potential by QPatch method; assay type: protein-complex assay
Mus musculus [23] = assay: Anti-seizure activity in CD-1 mouse assessed as increase in seizure threshold at 10 to 60 mg/kg, po by maximal electroshock-threshold test; assay type: functional, organism-based
[24] = target: T1, Voltage-gated potassium channel, KQT; KCNQ2(Kv7.2)/KCNQ3(Kv7.3) (Homo sapiens); assay: Activation of human Kv7.2/7.3 assessed as difference in G-V midpoint between pre-compound and post-compound conditions at 30 uM at -90 mV holding potential by QPatch method; assay type: protein-complex assay
[25] = target: T1, Voltage-gated potassium channel, KQT; KCNQ2(Kv7.2)/KCNQ3(Kv7.3) (Homo sapiens); assay: Activation of human Kv7.2/7.3 assessed as difference in G-V midpoint between pre-compound and post-compound conditions at 6 uM at -90 mV holding potential by QPatch method; assay type: protein-complex assay
[26] = target: T1, Voltage-gated potassium channel, KQT; KCNQ2(Kv7.2)/KCNQ3(Kv7.3) (Homo sapiens); assay: Activation of human Kv7.2/7.3 assessed as difference in G-V midpoint between pre-compound and post-compound conditions at 0.048 uM at -90 mV holding potential by QPatch method; assay type: protein-complex assay
[27] = target: T1, Voltage-gated potassium channel, KQT; KCNQ2(Kv7.2)/KCNQ3(Kv7.3) (Homo sapiens); assay: Activation of human Kv7.2/7.3 assessed as difference in G-V midpoint between pre-compound and post-compound conditions at 0.24 uM at -90 mV holding potential by QPatch method; assay type: protein-complex assay
[28] = target: T1, Voltage-gated potassium channel, KQT; KCNQ2(Kv7.2)/KCNQ3(Kv7.3) (Homo sapiens); assay: Activation of human Kv7.2/7.3 assessed as difference in G-V midpoint between pre-compound and post-compound conditions at 1.2 uM at -90 mV holding potential by QPatch method; assay type: protein-complex assay

Sequence of Voltage-gated potassium channel, KQT; KCNQ2(Kv7.2)/KCNQ3(Kv7.3) (O43526 whole entry): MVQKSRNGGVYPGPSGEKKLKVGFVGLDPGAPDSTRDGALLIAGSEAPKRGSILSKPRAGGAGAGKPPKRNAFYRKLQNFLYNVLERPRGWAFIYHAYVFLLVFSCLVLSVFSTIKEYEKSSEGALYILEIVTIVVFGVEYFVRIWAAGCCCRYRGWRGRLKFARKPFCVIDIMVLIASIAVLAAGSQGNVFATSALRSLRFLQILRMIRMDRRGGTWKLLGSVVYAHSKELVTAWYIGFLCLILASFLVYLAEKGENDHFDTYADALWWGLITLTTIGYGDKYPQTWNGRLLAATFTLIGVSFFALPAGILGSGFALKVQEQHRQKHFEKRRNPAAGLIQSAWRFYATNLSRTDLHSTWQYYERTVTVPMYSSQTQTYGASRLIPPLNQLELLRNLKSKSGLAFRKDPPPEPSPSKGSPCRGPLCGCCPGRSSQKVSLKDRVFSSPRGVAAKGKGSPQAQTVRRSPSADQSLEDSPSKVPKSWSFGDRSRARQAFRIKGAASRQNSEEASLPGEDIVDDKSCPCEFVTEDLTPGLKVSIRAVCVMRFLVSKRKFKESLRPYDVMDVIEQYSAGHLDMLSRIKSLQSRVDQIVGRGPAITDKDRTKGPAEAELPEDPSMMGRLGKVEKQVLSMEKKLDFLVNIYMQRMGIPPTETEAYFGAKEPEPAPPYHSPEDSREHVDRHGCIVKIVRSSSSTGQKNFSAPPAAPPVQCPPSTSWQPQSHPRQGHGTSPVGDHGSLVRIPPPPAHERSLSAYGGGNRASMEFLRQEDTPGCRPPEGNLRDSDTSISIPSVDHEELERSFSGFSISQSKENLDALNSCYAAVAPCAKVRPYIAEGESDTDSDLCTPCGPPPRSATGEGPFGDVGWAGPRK
Sequence of Voltage-gated potassium channel, KQT; KCNQ2(Kv7.2)/KCNQ3(Kv7.3) (O43525 whole entry): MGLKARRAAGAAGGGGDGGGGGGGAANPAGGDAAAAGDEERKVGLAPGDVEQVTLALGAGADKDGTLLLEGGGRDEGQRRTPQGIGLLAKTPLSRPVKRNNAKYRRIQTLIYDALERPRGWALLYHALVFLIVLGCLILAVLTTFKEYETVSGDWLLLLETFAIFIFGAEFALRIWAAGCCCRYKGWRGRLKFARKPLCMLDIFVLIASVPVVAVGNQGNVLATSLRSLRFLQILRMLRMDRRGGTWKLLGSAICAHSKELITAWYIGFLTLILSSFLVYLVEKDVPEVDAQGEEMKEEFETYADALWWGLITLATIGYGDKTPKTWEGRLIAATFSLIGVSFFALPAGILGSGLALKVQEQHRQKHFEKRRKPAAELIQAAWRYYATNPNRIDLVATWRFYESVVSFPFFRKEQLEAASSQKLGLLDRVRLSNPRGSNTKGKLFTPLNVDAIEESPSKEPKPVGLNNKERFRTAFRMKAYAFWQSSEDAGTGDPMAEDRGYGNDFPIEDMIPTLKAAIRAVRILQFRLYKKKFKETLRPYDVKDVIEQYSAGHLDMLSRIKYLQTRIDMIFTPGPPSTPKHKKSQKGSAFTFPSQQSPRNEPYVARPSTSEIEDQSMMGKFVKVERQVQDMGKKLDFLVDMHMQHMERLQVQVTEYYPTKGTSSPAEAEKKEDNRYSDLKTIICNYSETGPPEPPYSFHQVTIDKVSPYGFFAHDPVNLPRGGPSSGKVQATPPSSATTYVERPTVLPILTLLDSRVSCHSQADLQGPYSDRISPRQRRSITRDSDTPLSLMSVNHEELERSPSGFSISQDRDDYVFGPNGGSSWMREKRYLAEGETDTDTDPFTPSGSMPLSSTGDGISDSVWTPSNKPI
Sequence of Voltage-gated potassium channel KCNQ3/KCNQ5 (O43525 whole entry): as above
Sequence of Voltage-gated potassium channel KCNQ3/KCNQ5 (Q9NR82 whole entry): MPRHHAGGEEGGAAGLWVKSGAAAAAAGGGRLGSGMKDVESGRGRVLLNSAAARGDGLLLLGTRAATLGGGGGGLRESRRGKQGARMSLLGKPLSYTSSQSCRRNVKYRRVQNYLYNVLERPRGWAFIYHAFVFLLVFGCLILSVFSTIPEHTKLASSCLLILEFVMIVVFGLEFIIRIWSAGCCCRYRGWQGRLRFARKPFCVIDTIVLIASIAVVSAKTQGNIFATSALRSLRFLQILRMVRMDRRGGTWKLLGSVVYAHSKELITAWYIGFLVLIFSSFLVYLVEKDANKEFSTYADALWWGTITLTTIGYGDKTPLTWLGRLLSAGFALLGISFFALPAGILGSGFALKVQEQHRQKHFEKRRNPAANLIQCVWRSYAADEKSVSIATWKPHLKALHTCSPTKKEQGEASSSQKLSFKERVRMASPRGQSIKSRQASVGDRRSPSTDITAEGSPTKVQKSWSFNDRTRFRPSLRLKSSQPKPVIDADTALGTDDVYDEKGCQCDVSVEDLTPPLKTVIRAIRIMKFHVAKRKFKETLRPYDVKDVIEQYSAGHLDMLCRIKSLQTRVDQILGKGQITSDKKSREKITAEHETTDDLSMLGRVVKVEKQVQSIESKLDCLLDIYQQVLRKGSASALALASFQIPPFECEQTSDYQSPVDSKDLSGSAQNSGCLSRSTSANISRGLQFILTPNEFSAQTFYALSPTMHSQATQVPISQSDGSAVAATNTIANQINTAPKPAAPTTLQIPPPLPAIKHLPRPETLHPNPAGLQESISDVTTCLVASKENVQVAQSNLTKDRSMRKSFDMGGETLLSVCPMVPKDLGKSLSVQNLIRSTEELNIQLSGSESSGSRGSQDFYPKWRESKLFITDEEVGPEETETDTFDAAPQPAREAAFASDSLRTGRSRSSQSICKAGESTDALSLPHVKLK

SMILES	efflux ratio (P-gp)	solubility kinetic [1] [µM]	Activity [3] [µM]	EC50 [4] [nM]	Activity [5] [µM]	%max [6] [%]	EC50 [7] [nM]	EC50 [8] [nM]	also measured
CS(=O)(=O)c1cccc(CNC(=O)c2cc(C(F)(F)F)ccc2Sc2ccccc2)c1	< 2	34 (≈ 15.8 µg/mL)	0.02	200	> 30	175			CLH [2]: > 3 mL/min/g
Cc1cc(C)c(NC(=O)C2CC3CCC2C3)c(C)c1 (stereo unspecified)			0.04	40	> 11		1600	500	V1/2 [9]: 24.7 to 28.4 mV
O=C(N[C@@H](CO)c1ccccc1)[C@H]1CC(F)(F)CC[C@@H]1c1ccccc1	< 2	332 (≈ 119 µg/mL)		1300		108			
O=C(N[C@@H](CO)c1ccccc1)[C@H]1CCCC[C@@H]1c1ccccc1	< 2	455 (≈ 147 µg/mL)		790		165			
C[C@H](NC(=O)[C@H]1CC(F)(F)CC[C@@H]1c1ccccc1)c1ccccc1	< 2	25 (≈ 8.59 µg/mL)		200 to 400		140	4000	400	
C[C@H](NC(=O)[C@H]1CCCC[C@@H]1c1ccccc1)c1ccccc1	< 2	57 (≈ 17.5 µg/mL)	0.1	250	> 30	115			
CS(=O)(=O)c1cccc(CNC(=O)c2cc(S(F)(F)(F)(F)F)ccc2Oc2ccccc2)c1	< 2	7 (≈ 3.55 µg/mL)		80		185			
CS(=O)(=O)c1cccc([C@H](CO)NC(=O)c2cc(S(F)(F)(F)(F)F)ccc2Oc2ccccc2)c1	< 2	121 (≈ 65 µg/mL)		20 to 60		101	> 10000	80	Activity (Mus musculus [10]): Active; inhibition (INH) [11]: Not Active; Activity (Mus musculus [12]): Active
CS(=O)(=O)c1cccc(CNC(=O)c2cc(C(F)(F)F)ccc2Oc2ccccc2)c1	< 2	23 (≈ 10.3 µg/mL)	0.05	160	> 30	245			
C[C@H](NC(=O)c1cc(C(F)(F)F)ccc1Oc1ccccc1)c1cccc(S(C)(=O)=O)c1	< 2	57 (≈ 26.4 µg/mL)		40		134			
O=C(N[C@@H](CO)c1cccc(C(F)(F)F)c1)[C@H]1CC(F)(F)CC[C@@H]1c1ccccc1	< 2	119 (≈ 50.9 µg/mL)		50 to 80		96	20	250	
CCOC(=O)Nc1ccc(NCc2ccc(F)cc2)cc1N			0.32		> 30				
C[C@H](NC(=O)c1cc(F)c(F)cc1Oc1ccccc1)c1cccc(S(C)(=O)=O)c1	< 2	145 (≈ 62.6 µg/mL)		130 to 200		132	160	200	IC50 [13]: 110 nM; V1/2 [14]: 23.1 mV; V1/2 [15]: 0.4 mV; V1/2 [16]: 5.1 mV; V1/2 [17]: 14.3 mV; Activity (Mus musculus [10]): Active; clearance [18]: 31 mL/min/kg; Kp [19]: 1.3; AUCt/dose (Mus musculus [20]): 0.33 µg·h/mL; Activity (Mus musculus [21]): Non-Toxic; V1/2 [22]: 26.8 mV; Activity (Mus musculus [12]): Active; Activity (Mus musculus [23]): Dose-dependent effect
O=C(N[C@@H](CO)c1cccc(Cl)c1)[C@H]1CC(F)(F)CC[C@@H]1c1ccccc1	< 2	318 (≈ 125 µg/mL)		100 to 300		141	100	360	IC50 [13]: 280 nM; V1/2 [24]: 27.8 mV; V1/2 [25]: 29.5 mV; clearance [18]: 48 mL/min/kg; Kp [19]: 0.8; AUCt/dose (Mus musculus [20]): 0.51 µg·h/mL; Activity (Mus musculus [21]): Non-Toxic; V1/2 [26]: 1.8 mV; Activity (Mus musculus [23]): Dose-dependent effect; V1/2 [27]: 10.2 mV; V1/2 [28]: 21 mV
CS(=O)(=O)c1cccc([C@H](CO)NC(=O)c2cc(C(F)(F)F)ccc2Oc2ccccc2)c1	< 2	11 (≈ 5.27 µg/mL)		80		77			
O=C(Nc1ccc(Cl)nc1)c1ccc(F)c(F)c1			0.46	460	0.43 to 1.81		> 10000	> 10000	Activity (Mus musculus [21]): Non-Toxic; Activity (Mus musculus [23]): Dose-dependent effect
